Assay results published in PMC10947786 (ACS synthetic biology, 2024).

Columns and labels:
[1] = Solubility in water; format: physicochemical; settings: purified peptide
[2] = Hydrogen-deuterium exchange MS; format: physicochemical; settings: 3:7 D2O:acetonitrile, MALDI-TOF MS (Figure S13); for Hydrogen-deuterium exchange, deuteration within 1 min: 1 min timescale
Summary of the method: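 Purified peptide was dried under vacuum and redissolved in 3:7 D2O:acetonitrile. At set time points over 24 h, aliquots were quenched by spotting onto the MALDI target with saturated sinapinic acid in 3:7 D2O:acetonitrile + 0.1% formic acid (pH = 2). Deuterium uptake was read by MALDI-TOF MS.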

mycetolassin-18
solubility in water [1]: > 20 mg/mL | Hydrogen-deuterium exchange, deuteration within 1 min [2]: only a fraction of the exchangeable protons were deuterated | Hydrogen-deuterium exchange, deuteration within 24 h [2]: not fully deuterated

mycetolassin-15
solubility in water [1]: > 20 mg/mL | Hydrogen-deuterium exchange, deuteration within 1 min [2]: only a fraction of the exchangeable protons were deuterated | Hydrogen-deuterium exchange, deuteration within 24 h [2]: not fully deuterated
